Test results from ChEMBL document CHEMBL1153533, “Phosphoramidate prodrugs of 2'-C-methylcytidine for therapy of hepatitis C virus infection” (J Med Chem, 2009).

Columns and labels:
[1] = test system: Hepatitis C virus; test: Antiviral activity against HCV assessed as logarithmic reduction in plasma viral RNA at 1500 mg, po BID after 14 days; assay type: functional, Hepacivirus hominis
[2] = test system: Hepatitis C virus; test: Antiviral activity against HCV infected in human HBI10A cells by subgenomic viral replicon assay; assay type: functional, organism-based, Hepacivirus hominis
[3] = Drug level in rabbit liver assessed as nucleoside triphosphate level at 1 mg/kg, sc after 24 hrs; assay type: ADME, organism-based, Oryctolagus cuniculus; set-up: dose 1 mg/kg, route subcutaneous; settings: in vivo, read-out: Drug uptake
[4] = test system: Liver; test: Drug level in rat liver assessed as nucleoside triphosphate level at 1 mg/kg, sc after 24 hrs; assay type: ADME, organism-based; set-up: dose 1 mg/kg, route subcutaneous; settings: in vivo, read-out: Drug uptake
[5] = test system: Hamster; test: AUC (0 to 48 hrs) in hamster at 1 mg/kg, sc; assay type: ADME, organism-based, Plasma; set-up: time < 48 hr, dose 1 mg/kg, route subcutaneous; settings: cricetinae, in vivo
[6] = test system: Liver; test: Drug concentration in rat liver assessed as nucleoside triphosphate level at […], sc after 6 hrs; assay type: ADME, organism-based; settings: in vivo, read-out: Drug uptake
[7] = Drug concentration in hamster liver assessed as nucleoside triphosphate level at 1.5 umol/kg, sc after 6 hrs; settings: cricetinae, in vivo
[8] = Drug level in hamster liver assessed as nucleoside triphosphate level at 1 mg/kg, sc after 24 hrs; assay type: ADME, organism-based; set-up: dose 1 mg/kg, route subcutaneous; settings: cricetinae, in vivo, read-out: Drug uptake
[9] = Cytotoxicity against human HBI10A cells
[10] = Selectivity index, ratio of CC50 for human HBI10A cells to EC50 for HCV infected in human HBI10A cells
Method in brief: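 Subgenomic HCV replicon assay gives EC₅₀ (n = 2-9 independent determinations). CC₅₀ is the concentration cutting cell viability by 50%. SI = CC₅₀/EC₅₀.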

[11] = test system: Hepatitis C virus; test: Antiviral activity against HCV assessed as logarithmic reduction in plasma viral RNA at 1500 mg, QD after 14 days; assay type: functional, Hepacivirus hominis
[12] = test system: Hepacivirus hominis; test: Inhibition of HCV NS5B polymerase by cell-based assay
[13] = test system: Hepatitis C virus; test: Antiviral activity against HCV assessed as logarithmic reduction in plasma viral RNA at 800 mg, po BID after 14 days; assay type: functional, Hepacivirus hominis
[14] = test system: Hepatocyte; test: Stability in cryopreserved primary human hepatocytes assessed as increase in intracellular nucleoside triphosphate formation by LC-MS/MS analysis; assay type: ADME, cell-based
[15] = Stability in human HBI10A cells assessed as intracellular nucleoside triphosphate AUC (0 to 24 hrs) at 100 uM by LC-MS/MS analysis
[16] = test system: Hepatitis C virus; test: Antiviral activity against HCV infected in human HBI10A cells at 20 uM by subgenomic viral replicon assay; assay type: functional, Hepacivirus hominis

Row | SMILES | EC50 ([2]; Hepatitis C virus, HBI10A) [µM] | CC50 [9] [µM] | Ratio CC50/EC50 [10] | further results
1 | CC(C)C(=O)OC[C@H]1O[C@@H](n2ccc(N)nc2=O)[C@](C)(F)[C@@H]1OC(=O)C(C)C [MERICITABINE] |  |  |  | Activity [1]: 2.7
2 | CCCC(CCC)COC(=O)[C@H](C)NP(=O)(O)OC[C@H]1O[C@@H](n2ccc(N)nc2=O)[C@](C)(O)[C@@H]1O | 8.2 | > 100 |  | concentration [3]: 4.1 µM; concentration [4]: 2.9 µM; AUC [5]: 700 µM·h; concentration [6]: 5 µM; Drug uptake [7]: 39 µM; concentration [8]: 6 µM
3 | CCOC(=O)[C@H](C)NP(=O)(OC[C@H]1O[C@@H](n2ccc(N)nc2=O)[C@](C)(O)[C@@H]1O)Oc1ccc(Cl)cc1 (stereo partly specified) |  | > 20 |  | EC50 ([2]; hbi10a): 1 µM
4 | CCOC(=O)[C@H](C)NP(=O)(OC[C@H]1O[C@@H](n2ccc(N)nc2=O)[C@](C)(O)[C@@H]1O)Oc1cccc2ccccc12 (stereo partly specified) | 0.2 | 15 | 75 | 
5 | CCOC(=O)[C@H](C)NP(=O)(OC[C@H]1O[C@@H](n2ccc(N)nc2=O)[C@](C)(O)[C@@H]1O)Oc1ccccc1C (stereo partly specified) | 0.18 | 9 | 50 | 
6 | COC(=O)[C@H](C)NP(=O)(OC[C@H]1O[C@@H](n2ccc(N)nc2=O)[C@](C)(O)[C@@H]1O)Oc1ccc(OC)cc1 (mixture of isomers) | 3.7 | > 50 | >13 | 
7 | COC(=O)CCNP(=O)(OC[C@H]1O[C@@H](n2ccc(N)nc2=O)[C@](C)(O)[C@@H]1O)Oc1ccc(Cl)cc1 (mixture of isomers) | > 20 | > 20 |  | 
8 | COC(=O)[C@H](Cc1ccccc1)NP(=O)(OC[C@H]1O[C@@H](n2ccc(N)nc2=O)[C@](C)(O)[C@@H]1O)Oc1ccc(Cl)cc1 (mixture of isomers) | > 20 | > 20 |  | 
9 | CCOC(=O)[C@H](C)NP(=O)(OC[C@H]1O[C@@H](n2ccc(N)nc2=O)[C@](C)(O)[C@@H]1O)Oc1ccc(Cl)cc1 (mixture of isomers) |  |  |  | EC50 ([2]; hbi10a): 1.8 µM
10 | CCOC(=O)[C@@H](NP(=O)(OC[C@H]1O[C@@H](n2ccc(N)nc2=O)[C@](C)(O)[C@@H]1O)Oc1ccc(Cl)cc1)c1ccccc1 (mixture of isomers) | 7.4 | > 20 | >2.5 | 
11 | CCOC(=O)[C@H](CC(C)C)NP(=O)(OC[C@H]1O[C@@H](n2ccc(N)nc2=O)[C@](C)(O)[C@@H]1O)Oc1ccc(Cl)cc1 (mixture of isomers) | 7 | > 50 | >7 | 
12 | COC(=O)CNP(=O)(OC[C@H]1O[C@@H](n2ccc(N)nc2=O)[C@](C)(O)[C@@H]1O)Oc1ccc(Cl)cc1 (mixture of isomers) | 0.8 | > 20 | >25 | 
13 | CCOC(=O)[C@H](C)NP(=O)(OC[C@H]1O[C@@H](n2ccc(N)nc2=O)[C@](C)(O)[C@@H]1O)Oc1ccccc1C(=O)OC (mixture of isomers) | 11 | > 50 | >5 | 
14 | CCOC(=O)[C@H](C)NP(=O)(OC[C@H]1O[C@@H](n2ccc(N)nc2=O)[C@](C)(O)[C@@H]1O)Oc1ccc2c(ccn2C(=O)OC(C)(C)C)c1 (stereo partly specified) | 0.5 | > 20 | 40 | 
15 | CCOC(=O)[C@H](C)NP(=O)(OC[C@H]1O[C@@H](n2ccc(N)nc2=O)[C@](C)(O)[C@@H]1O)Oc1cc(C)c(Cl)cc1C(C)C (stereo partly specified) | 0.19 | 9 | 47 | 
16 | CC(C)C(=O)OC[C@@]1(N=[N+]=[N-])O[C@@H](n2ccc(N)nc2=O)[C@H](OC(=O)C(C)C)[C@@H]1OC(=O)C(C)C [BALAPIRAVIR] |  |  |  | Activity [11]: 1.2

Row | SMILES | EC50 ([2]; Hepatitis C virus, HBI10A) [µM] | CC50 [9] [µM] | Ratio CC50/EC50 [10] | further results
17 | CCCC[C@H](NP(=O)(OC[C@H]1O[C@@H](n2ccc(N)nc2=O)[C@](C)(O)[C@@H]1O)Oc1ccc(Cl)cc1)C(=O)OCC (mixture of isomers) | 1.5 | > 20 | >13 | 
18 | C[C@@]1(O)[C@H](O)[C@@H](CO)O[C@H]1n1ccc(N)nc1=O |  |  |  | Activity [12]: 2 µM
19 | CC(C)[C@H](N)C(=O)O[C@@H]1[C@@H](CO)O[C@@H](n2ccc(N)nc2=O)[C@]1(C)O [VALOPICITABINE] | 7.6 | > 100 | >13 | Activity [13]: 1.2; Activity [14]: Dose-dependent effect; AUC [15]: 70 µM·h
20 | CCOC(=O)[C@H](C)NP(=O)(OC[C@H]1O[C@@H](n2ccc(N)nc2=O)[C@](C)(O)[C@@H]1O)Oc1ccc(Cl)cc1 (single isomer, unassigned) |  |  |  | EC50 ([2]; hbi10a): 7.9 µM
21 | CCCOC(=O)[C@H](C)NP(=O)(OC[C@H]1O[C@@H](n2ccc(N)nc2=O)[C@](C)(O)[C@@H]1O)Oc1ccccc1 (stereo partly specified) | 0.97 | > 20 |  | 
22 | CCCCOC(=O)[C@H](C)NP(=O)(OC[C@H]1O[C@@H](n2ccc(N)nc2=O)[C@](C)(O)[C@@H]1O)Oc1cccc2ccccc12 (stereo partly specified) | 0.09 | 9 |  | 
23 | COCCCOC(=O)[C@H](C)NP(=O)(OC[C@H]1O[C@@H](n2ccc(N)nc2=O)[C@](C)(O)[C@@H]1O)Oc1ccccc1 (stereo partly specified) | 1.9 | > 20 |  | 
24 | COC(=O)[C@H](C)NP(=O)(OC[C@H]1O[C@@H](n2ccc(N)nc2=O)[C@](C)(O)[C@@H]1O)Oc1ccc(C(F)(F)F)cc1 (stereo partly specified) | 9.6 | > 50 | >5 | 
25 | CCCCOC(=O)[C@H](C)NP(=O)(OC[C@H]1O[C@@H](n2ccc(N)nc2=O)[C@](C)(O)[C@@H]1O)Oc1ccccc1Cl (stereo partly specified) | 0.87 | > 20 | >23 | 
26 | CCOC(=O)[C@H](C)NP(=O)(OC[C@H]1O[C@@H](n2ccc(N)nc2=O)[C@](C)(O)[C@@H]1O)Oc1ccc(C[C@H](N)C(=O)OC)cc1 (stereo partly specified) | > 20 | > 20 |  | 
27 | CCCC(CCC)C(=O)OCCNP(=O)(O)OC[C@H]1O[C@@H](n2ccc(N)nc2=O)[C@](C)(O)[C@@H]1O |  |  |  | concentration [6]: 36 µM; Drug uptake [7]: 13 µM
28 | CCOC(=O)[C@H](C)NP(=O)(OCc1ccccc1)OC[C@H]1O[C@@H](n2ccc(N)nc2=O)[C@](C)(O)[C@@H]1O (stereo partly specified) | > 20 | > 20 |  | 
29 | CCCCOC(=O)[C@H](C)NP(=O)(OC[C@H]1O[C@@H](n2ccc(N)nc2=O)[C@](C)(O)[C@@H]1O)Oc1ccc(Cl)c2ccccc12 (mixture of isomers) | 0.16 | > 20 | 125 | 
30 | COC(=O)[C@@H](C)NP(=O)(OC[C@H]1O[C@@H](n2ccc(N)nc2=O)[C@](C)(O)[C@@H]1O)Oc1ccc(Cl)cc1 (mixture of isomers) | 7.7 | > 20 | >2.5 | 
31 | CCOC(=O)[C@H](Cc1c[nH]c2ccccc12)NP(=O)(OC[C@H]1O[C@@H](n2ccc(N)nc2=O)[C@](C)(O)[C@@H]1O)Oc1ccc(Cl)cc1 (single isomer, unassigned) | 17 | > 50 | >3 | 
32 | CCOC(=O)[C@H](C)NP(=O)(OC[C@H]1O[C@@H](n2ccc(N)nc2=O)[C@](C)(O)[C@@H]1O)OCC(Cl)(Cl)Cl (stereo partly specified) | 10 | > 50 | >5 | inhibition at 20 µM [16]: 52%
